Converted amounts (≈) assume the structure as drawn.
Assays:
Streptococcus pyogenes [1] = assay: Activity against Streptococcus pyogenes C203 when administered orally; format: functional; settings: po
Procedure, shortened: (§1)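 Mouse protection test: infected mice were dosed twice, at 1 and 5 h postinfection, either subcutaneously or orally. […] The result is expressed as ED50 in mg/kg × 2.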

Streptococcus pyogenes [2] = assay: Activity against Streptococcus pyogenes C203 when administered sc; format: functional; procedure, shortened: as §1
Streptococcus pyogenes [3] = assay: Antimicrobial activity against Streptococcus pyogenes C203; format: functional
Staphylococcus aureus [4] = assay: In vitro antimicrobial activity against Staphylococcus aureus X1; format: functional
Enterococcus faecium = assay: In vitro antimicrobial activity against Streptococcus faecium X66; format: functional, streptococcus fae-cium
Streptococcus pneumoniae [5] = assay: In vitro antimicrobial activity against Streptococcus pneumoniae; format: functional
Streptococcus pneumoniae [6] = assay: In vivo effective dose against experimental infections in mice Streptococcus pneumoniae park when administered sc; format: functional
[7] = tested on: Staphylococcus epidermidis; assay: In vitro antimicrobial activity against Staphylococcus epidermidis EPI1; format: functional
Streptococcus pneumoniae [8] = assay: In vivo effective dose against experimental infections in mice Streptococcus pneumoniae park when administered orally; format: functional; settings: po
Haemophilus influenzae = assay: In vitro antimicrobial activity against Haemophilus influenzae.; format: functional
Streptococcus pyogenes [9] = assay: In vivo effective dose against experimental infections in rodent caused by Streptococcus pyogenes C203 when administered sc; format: functional
Streptococcus pyogenes [10] = assay: In vivo effective dose against experimental infections in rodent caused by Streptococcus pyogenes C203 when administered orally; format: functional; settings: po
Streptococcus pyogenes [11] = assay: In vitro antimicrobial activity against Streptococcus pyogenes C203; format: functional
Rattus norvegicus [12] = assay: Peripheral plasma levels in rats after oral administration of 100 mg/kg dose for 0.25 hr; format: functional, organism-based; parameters: dose 100 mg/kg
Procedure, shortened: (§2)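 Rats received 100 mg/kg orally and were sampled for peripheral plasma. Concentrations were measured by Micrococcus luteus agar-diffusion microbiological assay in Antibiotic Medium 1, with zone sizes converted using the standard curve for the appropriate compound. Each value is the average of three rats per time point.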

Streptococcus pneumoniae [13] = assay: In vivo effective dose against experimental infections in mice Strep. pneumoniae park when administered sc; format: functional
Rattus norvegicus [14] = assay: Peripheral plasma levels in rats after oral administration of 100 mg/kg dose for 0.5 hr; format: functional, organism-based; parameters: dose 100 mg/kg; procedure, shortened: as §2
Staphylococcus aureus [15] = assay: In vivo effective dose against experimental infections in mice Staphylococcus aureus X1 when administered orally; format: functional; settings: po
Streptococcus pneumoniae [16] = assay: In vivo effective dose against experimental infections in mice Strep. pneumoniae park when administered orally; format: functional; settings: po
Mus musculus [17] = assay: Peripheral plasma levels in mice after oral administration of 100 mg/kg dose for 2 hr; format: functional, organism-based; parameters: dose 100 mg/kg
Procedure, shortened: (§3)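 Mice were given the compound orally and sampled for peripheral plasma at each time point. Plasma was assayed microbiologically against Micrococcus luteus seeded in Antibiotic Medium 1. Inhibition zone sizes were read, and concentrations were calculated from each compound's own standard curve. Each value is the mean of five mice per time point.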

Mus musculus [18] = assay: Peripheral plasma levels in mice after oral administration of 100 mg/kg dose for 1 hr; format: functional, organism-based; parameters: dose 100 mg/kg; procedure, shortened: as §3
Rattus norvegicus [19] = assay: Peripheral plasma levels in rats after oral administration of 100 mg/kg dose for 1 hr; format: functional, organism-based; parameters: dose 100 mg/kg; procedure, shortened: as §2
Rattus norvegicus [20] = assay: Peripheral plasma levels in rats after oral administration of 100 mg/kg dose for 4 hr; format: functional, organism-based; parameters: dose 100 mg/kg; procedure, shortened: as §2
Staphylococcus aureus [21] = assay: In vivo effective dose against experimental infections in mice Staphylococcus aureus X1 when administered sc; format: functional
Mus musculus [22] = assay: Peripheral plasma levels in mice after oral administration of 100 mg/kg dose for 0.5 hr; format: functional, organism-based; parameters: dose 100 mg/kg; procedure, shortened: as §3
Rattus norvegicus [23] = assay: Peripheral plasma levels in rats after oral administration of 100 mg/kg dose for 2 hr; format: functional, organism-based; parameters: dose 100 mg/kg; procedure, shortened: as §2

CC[C@H]1OC(=O)C[C@@H](O)[C@H](C)[C@@H](O[C@@H]2O[C@H](C)[C@@H](O[C@H]3C[C@@](C)(O)[C@@H](O)[C@H](C)O3)[C@H](N(C)C)[C@H]2OC(C)=O)[C@@H](CCOc2ccccc2)C[C@@H](C)C(=O)/C=C/C(C)=C/[C@@H]1CO[C@@H]1O[C@H](C)[C@@H](O)[C@@H](OC)[C@H]1OC
ED50 (Streptococcus pyogenes [1]): 76.5 mg/kg | ED50 (Streptococcus pyogenes [2]): > 10 mg/kg | MIC (Streptococcus pyogenes [3]): 4 µg/mL (≈ 3.86 µM)

CC[C@H]1OC(=O)C[C@@H](O)[C@H](C)[C@@H](O[C@@H]2O[C@H](C)[C@@H](O)[C@H](N(C)C)[C@H]2O)[C@@H](CCOc2cccc(Oc3ccccc3)c2)C[C@@H](C)C(=O)/C=C/C(C)=C/[C@@H]1CO[C@@H]1O[C@H](C)[C@@H](O)[C@@H](OC)[C@H]1OC
MIC (Staphylococcus aureus [4]): 0.5 µg/mL (≈ 0.531 µM) | MIC (Enterococcus faecium): 0.5 µg/mL (≈ 0.531 µM) | MIC (Streptococcus pneumoniae [5]): 0.25 µg/mL (≈ 0.265 µM) | ED50 (Streptococcus pneumoniae [6]): > 20 mg/kg | MIC [7]: 0.5 µg/mL (≈ 0.531 µM) | ED50 (Streptococcus pneumoniae [8]): 46 mg/kg | MIC (Haemophilus influenzae): 16 µg/mL (≈ 17 µM) | ED50 (Streptococcus pyogenes [9]): > 10 mg/kg | ED50 (Streptococcus pyogenes [10]): 35 mg/kg | MIC (Streptococcus pyogenes [11]): 0.25 µg/mL (≈ 0.265 µM)

CC[C@H]1OC(=O)C[C@@H](O)[C@H](C)[C@@H](O[C@@H]2O[C@H](C)[C@@H](O)[C@H](N(C)C)[C@H]2OC(C)=O)[C@@H](CCOc2ccccc2)C[C@@H](C)C(=O)/C=C/C(C)=C/[C@@H]1CO[C@@H]1O[C@H](C)[C@@H](O)[C@@H](OC)[C@H]1OC
ED50 (Streptococcus pyogenes [1]): 9 mg/kg | ED50 (Streptococcus pyogenes [2]): 1 mg/kg | MIC (Streptococcus pyogenes [3]): 1 µg/mL (≈ 1.12 µM)

CC[C@H]1OC(=O)C[C@@H](O)[C@H](C)[C@@H](O[C@@H]2O[C@H](C)[C@@H](O)[C@H](N(C)C)[C@H]2O)[C@@H](CCN2CCCCCCC2)C[C@@H](C)C(=O)/C=C/C(C)=C/[C@@H]1CO[C@@H]1O[C@H](C)[C@@H](O)[C@@H](OC)[C@H]1OC
Concentration (Rattus norvegicus [12]): 0.3 µg/mL | ED50 (Streptococcus pneumoniae [13]): > 20 mg/kg | MIC (Staphylococcus aureus [4]): 0.5 µg/mL (≈ 0.575 µM) | MIC (Enterococcus faecium): 4 µg/mL (≈ 4.6 µM) | Concentration (Rattus norvegicus [14]): 0.4 µg/mL | MIC (Streptococcus pneumoniae [5]): 0.25 µg/mL (≈ 0.288 µM) | ED50 (Staphylococcus aureus [15]): 25 mg/kg | ED50 (Streptococcus pneumoniae [16]): > 50 mg/kg | MIC [7]: 0.5 µg/mL (≈ 0.575 µM) | Concentration (Mus musculus [17]): 0.1 µg/mL | Concentration (Mus musculus [18]): 0.1 µg/mL | MIC (Haemophilus influenzae): 8 µg/mL (≈ 9.2 µM) | ED50 (Streptococcus pyogenes [9]): 0.9 mg/kg | Concentration (Rattus norvegicus [19]): 0.2 µg/mL | Concentration (Rattus norvegicus [20]): 0.2 µg/mL | ED50 (Staphylococcus aureus [21]): 2 mg/kg | Concentration (Mus musculus [22]): 0.1 µg/mL | Concentration (Rattus norvegicus [23]): 1.1 µg/mL | ED50 (Streptococcus pyogenes [10]): 20 mg/kg | MIC (Streptococcus pyogenes [11]): 0.25 µg/mL (≈ 0.288 µM)

Reference: ChEMBL document CHEMBL1124186, “Synthesis and evaluation of tylosin-related macrolides modified at the aldehyde function: a new series of orally effective antibiotics” (1988)
